From ChEMBL document CHEMBL3739352, “Anticonvulsant activity, crystal structures, and preliminary safety evaluation of N-trans-cinnamoyl derivatives of selected (un)modified aminoalkanols” (Eur J Med Chem, 2016)
Calls of active or inactive are those of the source. The calls are words filed in the database; no cut-off is given here.

Experiments:
Rattus norvegicus [1] = experiment: Neurotoxicity in Sprague-Dawley rat at 30 mg/kg, po after 4 hrs; assay type: toxicity, organism-based; details: in vivo
How it was run: (§1)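 Sprague-Dawley rats were given 30 mg/kg orally in 0.5% methylcellulose. Neurotoxicity was checked at 0.25, 0.5, 1.0, 2.0 and 4 h after dosing. Results are given as number of rats showing neurotoxicity/number tested.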

Rattus norvegicus [2] = experiment: Neurotoxicity in Sprague-Dawley rat at 30 mg/kg, po after 1 hr; assay type: toxicity, organism-based; details: in vivo; how it was run: as §1
Rattus norvegicus [3] = experiment: Neurotoxicity in Sprague-Dawley rat at 30 mg/kg, po after 0.5 hrs; assay type: toxicity, organism-based; details: in vivo; how it was run: as §1
Rattus norvegicus [4] = experiment: Anticonvulsant activity in Sprague-Dawley rat assessed as protection against maximal electroshock-induced seizures at 30 mg/kg, po after 0.5 hrs; assay type: functional, organism-based
How it was run: (§2)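 Sprague-Dawley rats were given 30 mg/kg p.o. in 0.5% methylcellulose. Maximal electroshock was applied at 0.25, 0.5, 1.0, 2.0 and 4 h after dosing. Results are reported as number of rats protected / number tested.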

Rattus norvegicus [5] = experiment: Anticonvulsant activity in Sprague-Dawley rat assessed as protection against maximal electroshock-induced seizures at 30 mg/kg, po after 0.25 hrs; assay type: functional, organism-based; how it was run: as §2
Mus musculus [6] = experiment: Anticonvulsant activity in albino Carworth Farms No.1 mouse assessed as protection against 6-Hz electroshock-induced seizures at 100 mg/kg, ip after 4 hrs; assay type: functional, organism-based
How it was run: (§3)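 Carworth Farms No.1 albino mice were dosed i.p. at 100 mg/kg (0.5% methylcellulose solution or suspension). 6-Hz seizures were induced at 32 mA at 0.25, 0.5, 1.0, 2.0 and 4 h after injection. Results are given as animals protected / animals tested.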

Mus musculus [7] = experiment: Anticonvulsant activity in albino Carworth Farms No.1 mouse assessed as protection against 6-Hz electroshock-induced seizures at 100 mg/kg, ip after 2 hrs; assay type: functional, organism-based; how it was run: as §3
Mus musculus [8] = experiment: Neurotoxicity in albino Carworth Farms No.1 mouse at 300 mg/kg, ip after 0.5 hrs by rotarod test; assay type: toxicity, organism-based; details: in vivo
How it was run: (§4)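 Mice (albino Carworth Farms No.1) were dosed i.p. at 30, 100 or 300 mg/kg in 0.5% methylcellulose. They were tested 0.5 and 4 h later on a 1-inch knurled rod rotating at 6 rpm. Neurotoxicity was scored if a mouse could not stay on the rod for at least 1 min in each of three trials. Results are given as animals toxic/animals tested, with deaths noted.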

Mus musculus [9] = experiment: Anticonvulsant activity in albino Carworth Farms No.1 mouse assessed as protection against subcutaneous dosed pentetrazol-induced seizures at 300 mg/kg, ip after 4 hrs; assay type: functional, organism-based
How it was run: (§5)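 Mouse i.p. screen in Carworth Farms No.1 albino mice at 30, 100 or 300 mg/kg in 0.5% methylcellulose. Testing was at 0.5 and 4 h after injection, by maximal electroshock or by subcutaneous pentetrazol challenge. Scoring was number protected / number used.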

Mus musculus [10] = experiment: Anticonvulsant activity in albino Carworth Farms No.1 mouse assessed as protection against subcutaneous dosed pentetrazol-induced seizures at 300 mg/kg, ip after 0.5 hrs; assay type: functional, organism-based; how it was run: as §5
Mus musculus [11] = experiment: Anticonvulsant activity in albino Carworth Farms No.1 mouse assessed as protection against subcutaneous dosed pentetrazol-induced seizures at 100 mg/kg, ip after 4 hrs; assay type: functional, organism-based; how it was run: as §5
Mus musculus [12] = experiment: Anticonvulsant activity in albino Carworth Farms No.1 mouse assessed as protection against subcutaneous dosed pentetrazol-induced seizures at 30 mg/kg, ip after 0.5 hrs; assay type: functional, organism-based; how it was run: as §5
Mus musculus [13] = experiment: Anticonvulsant activity in albino Carworth Farms No.1 mouse assessed as protection against maximal electroshock-induced seizures at 300 mg/kg, ip after 4 hrs; assay type: functional, organism-based; how it was run: as §5
Mus musculus [14] = experiment: Anticonvulsant activity in albino Carworth Farms No.1 mouse assessed as protection against maximal electroshock-induced seizures at 100 mg/kg, ip after 0.5 hrs; assay type: functional, organism-based; how it was run: as §5
[15] = Hepatotoxicity against human HepG2 cells assessed as cell viability at 10 uM after 24 hrs by MTT assay relative to control; assay type: toxicity, cell-based; details: read-out: Activity
How it was run: (§6)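 HepG2 cells (EMEM, 10% FBS, 37 °C, 5% CO₂) were seeded at 1 × 10⁴ per well and cultured overnight. They were then exposed to increasing compound concentrations for 24 h. MTT reagent was added for 3 h and formazan crystals dissolved before reading. Data are mean ± SD of at least three independent experiments, relative to untreated control.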

[16] = Hepatotoxicity against human HepG2 cells assessed as cell viability at 25 uM after 24 hrs by MTT assay relative to control; assay type: toxicity, cell-based; details: read-out: Activity; how it was run: as §6
Salmonella typhimurium [17] = experiment: Mutagenicity in Salmonella typhimurium TA100 assessed as mutagenic index at 20 ug/plate by Ames test; assay type: toxicity, organism-based; details: salmonella enterica subsp. enterica serovar typhimurium
How it was run: (§7)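 Ames preincubation test. Strain culture was grown 12 h at 37 °C in nutrient broth, then mixed with compound in DMSO (final 4, 20, 100, 500, 1000 per plate) and buffer in top agar with trace histidine. This was plated on glucose minimal agar for 48 h at 37 °C. Mutagenic index = revertants with compound / DMSO control revertants, from three independent repeats.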

Salmonella typhimurium [18] = experiment: Mutagenicity in Salmonella typhimurium TA100 assessed as mutagenic index at 100 ug/plate by Ames test; assay type: toxicity, organism-based; details: salmonella enterica subsp. enterica serovar typhimurium; how it was run: as §7
Salmonella typhimurium [19] = experiment: Mutagenicity in Salmonella typhimurium TA100 assessed as assessed as mutagenic index at 1000 ug/plate by Ames test; assay type: toxicity, organism-based; details: salmonella enterica subsp. enterica serovar typhimurium; how it was run: as §7
Salmonella typhimurium [20] = experiment: Mutagenicity in Salmonella typhimurium TA1535 assessed as assessed as mutagenic index at 4 ug/plate by Ames test; assay type: toxicity, organism-based; details: salmonella enterica subsp. enterica serovar typhimurium; how it was run: as §7
Salmonella typhimurium [21] = experiment: Mutagenicity in Salmonella typhimurium TA1535 assessed assessed as mutagenic index at 100 ug/plate by Ames test; assay type: toxicity, organism-based; details: salmonella enterica subsp. enterica serovar typhimurium
Salmonella typhimurium [22] = experiment: Mutagenicity in Salmonella typhimurium TA98 assessed as mutagenic index at 20 ug/plate by Ames test; assay type: toxicity, organism-based; details: salmonella enterica subsp. enterica serovar typhimurium
Salmonella typhimurium [23] = experiment: Mutagenicity in Salmonella typhimurium TA98 assessed as mutagenic index at 100 ug/plate by Ames test; assay type: toxicity, organism-based; details: salmonella enterica subsp. enterica serovar typhimurium
Mus musculus [24] = experiment: Neurotoxicity in albino Carworth Farms No.1 mouse at 30 mg/kg, ip after 4 hrs by rotarod test; assay type: toxicity, organism-based; details: in vivo; how it was run: as §4
Mus musculus [25] = experiment: Neurotoxicity in albino Carworth Farms No.1 mouse at 100 mg/kg, ip after 4 hrs by rotarod test; assay type: toxicity, organism-based; details: in vivo; how it was run: as §4
[26] = Lipophilicity of the compound using 95% methanol in water at 1 mg/ml by RT-TLC analysis; assay type: physicochemical; details: buffer
How it was run: (§8)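 Reversed-phase TLC with a methanol–water mobile phase at the stated methanol content (v/v). Compounds were spotted from 1 mg/mL methanol solutions after 1 h chamber saturation and located under UV light. Rf was measured and RM = log(1/Rf − 1) calculated.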

[27] = Lipophilicity of the compound using 75% methanol in water at 1 mg/ml by RT-TLC analysis; assay type: physicochemical; details: buffer; how it was run: as §8
Salmonella typhimurium [28] = experiment: Mutagenicity in Salmonella typhimurium TA98 assessed as number of revertants at 100 ug/plate by Ames test (reference value: 23 +/- 3); assay type: toxicity, organism-based; details: salmonella enterica subsp. enterica serovar typhimurium
Salmonella typhimurium [29] = experiment: Mutagenicity in Salmonella typhimurium TA1535 assessed as number of revertants at 4 ug/plate by Ames test (reference value: 10 +/- 3); assay type: toxicity, organism-based; details: salmonella enterica subsp. enterica serovar typhimurium
[30] = Protection index, ratio of TD50 for neurotoxicity in po dosed Sprague-Dawley rat to ED50 for anticonvulsant activity in po dosed Sprague-Dawley rat assessed as maximal electroshock-induced seizures; assay type: toxicity, organism-based; details: in vivo
in vitro [31] = details: human, HepG2 cells
in vitro [32] = details: human, HepG2 cells; remark: listed apart in the source
in vitro [33] = details: human, HepG2 cells; remark: listed apart in the source

CC(O)CNC(=O)/C=C/c1ccccc1 (racemic)
Activity (Rattus norvegicus [1]): Non-toxic | Activity (Rattus norvegicus [2]): Non-toxic | Activity (Rattus norvegicus [3]): Non-toxic | Activity (Rattus norvegicus [4]): inactive | Activity (Rattus norvegicus [5]): inactive | Activity (Mus musculus [6]): inactive | Activity (Mus musculus [7]): inactive | Activity (Mus musculus [8]): Non-toxic | Activity (Mus musculus [9]): inactive | Activity (Mus musculus [10]): Active | Activity (Mus musculus [11]): inactive | Activity (Mus musculus [12]): inactive | Activity (Mus musculus [13]): inactive | Activity (Mus musculus [14]): inactive | viability at 24 h, 10 µM [15]: 97.3% | viability at 24 h, 25 µM [16]: 92.5% | Activity_index (Salmonella typhimurium [17]): 0.9 | Activity_index (Salmonella typhimurium [18]): 0.9 | Activity_index (Salmonella typhimurium [19]): 1 | Activity_index (Salmonella typhimurium [20]): 1.2 | Activity_index (Salmonella typhimurium [21]): 1.2 | Activity_index (Salmonella typhimurium [22]): 1 | Activity_index (Salmonella typhimurium [23]): 0.9 | Activity (Mus musculus [24]): Non-toxic | Activity (Mus musculus [25]): Non-toxic | Rm [26]: -0.69 | Rm [27]: -0.27 | Activity (Salmonella typhimurium [28]): 21 | Activity (Salmonella typhimurium [29]): 12 | selectivity ratio [30]: > 11 | viability at 24 h, 10 µM (in vitro [31]): 99% | viability at 24 h, 25 µM (in vitro [32]): 99% | viability at 24 h, 100 µM (in vitro [33]): 85%
